# Screening results deposited in PubChem by several laboratories.
# M1 agonist: M1 muscarinic receptor agonism; B-score at 10 µM; CHO-M1 cells, Fluo-4 calcium fluorescence, agonist mode; active compounds read high; 64,000 compounds, 3% hits;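 active = fluorescence rise, raw or as B-score row- and column-corrected plate score, outside the 99.7% band of its plate's samples, either direction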
# RORA act: activators of human nuclear receptor RORA; P35398; CHO-K1 Gal4-RORA LBD luciferase reporter, luminescence; percent increase over mock-subtracted basal signal; activation, % at 10 µM; 65,000 compounds, 1.5% hits;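 active = activation above the mean of all tested compounds plus 3 SD, cut at about 49% in these data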;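 note: 0% = DMSO-treated RORA cells and 100% = added signal equal to DMSO minus mock-transfected cells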
# Target sequence (P35398 whole entry, looked up, the tested form may be a part): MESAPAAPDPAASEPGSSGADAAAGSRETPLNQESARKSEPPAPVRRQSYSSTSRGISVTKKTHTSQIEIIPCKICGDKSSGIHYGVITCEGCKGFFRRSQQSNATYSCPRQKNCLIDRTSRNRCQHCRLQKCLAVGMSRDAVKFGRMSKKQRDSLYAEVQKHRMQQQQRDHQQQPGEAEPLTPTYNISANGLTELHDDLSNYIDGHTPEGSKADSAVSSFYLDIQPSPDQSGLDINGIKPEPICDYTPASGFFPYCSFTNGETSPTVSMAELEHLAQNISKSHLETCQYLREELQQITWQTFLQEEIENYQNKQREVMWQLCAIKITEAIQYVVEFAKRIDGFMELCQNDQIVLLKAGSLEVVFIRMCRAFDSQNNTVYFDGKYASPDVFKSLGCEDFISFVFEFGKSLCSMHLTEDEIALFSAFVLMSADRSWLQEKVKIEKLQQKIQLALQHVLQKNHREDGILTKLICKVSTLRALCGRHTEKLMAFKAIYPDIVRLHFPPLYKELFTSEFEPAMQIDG
# SF1 activator: activates the human nuclear receptor SF-1. 65,000 compounds, 1.9% hits. activation, % at 10 µM. CHO-K1 Gal4-SF-1 LBD luciferase reporter; % increase over DMSO SF-1-specific signal. Q13285;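 active = activation above the mean activation of all tested compounds plus 3 SD, cut at about 50% in these data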
#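 Test system: CHO-K1 cells co-transfected with Gal4 DBD–human SF-1 LBD, 5xGal4 luciferase reporter. Quantity: 4,000 cells per well. Compound: 10 µM only. Incubation: compound added 1 h post-seeding, 20 h exposure at 37 °C, 5% CO2. Detection: SteadyLite luciferase luminescence. Replication: one test per compound.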
# D1 allo mod: D1 dopamine receptor (human) allosteric modulation; P21728; HEK293 D1, CRE-luciferase, dopamine EC30 potentiation; actives deviate in either direction; B-score at 10 µM; 58,000 compounds, 5.9% hits; AID 641;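 active = luminescence count or its row- and column-corrected plate score outside the 99.7% band of the plate's sample wells, on either side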
# Htt clearance: mutant huntingtin protein clearance | inhibition, % at 1.5 µM | 47,000 compounds, 0.42% hits | HeLa Exon1htt(103Q)mCFP, aggregate imaging; zero = plate's median compound well;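 active = inhibition of aggregate fluorescence above about 70%, also judged a hit by eye on the cell image, limit read from the data, passing the limit was not always enough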;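 note: cells exposed to compound for three days before fixation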
# M1 antag: blocks the rat M1 muscarinic receptor response to acetylcholine. CHO-M1 cells, Fluo-4 calcium, ACh EC80 antagonist mode; active compounds read low. B-score at 10 µM. P08482. AID 628. 64,000 compounds, 3.4% hits;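 active = calcium fluorescence response, raw or row-and-column corrected B-score, differing from the plate sample mean either way at a set confidence level, mostly lower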
# D1 PAM confirm: confirmation of human D1 dopamine receptor allosteric modulators; AID 642; shares compounds with D1 allo mod; luminescence at 10 µM; 2,200 compounds, 88% hits; HEK293 D1 CRE-luciferase, dopamine EC30 potentiation; active compounds read high;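 active = luminescence in either of two replicates above the same-plate mean plus 3 SD of the low-dose dopamine control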
# D1 ag no DA: D1 (human) signaling in absence of dopamine; shares compounds with D1 allo mod; HEK293 D1 CRE-luciferase, luminescence, no dopamine; active compounds read high; luminescence at 10 µM; 1,900 compounds, 0.8% hits; AID 646; in the data active = luminescence above about 3900
# Isoprot counter: counter-screen for D1 modulators: isoproterenol response in HEK293 cells; shares compounds with D1 allo mod; HEK293 D1 CRE-luciferase, isoproterenol EC30 counter-screen; calls only at 10 µM; 2,200 compounds, 63% hits;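 active = luminescence in either replicate above plate mean of wells with a partly effective reference agonist dose plus 3 SD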;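 note: isoproterenol raises cAMP through native beta-adrenoceptor Gs so signal bypasses D1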
# Numbers without * were called inactive; i = inactive; . = no result given; + = active, no number. The list is not random: actives were taken first. Their share in the collection is about 11%.
SMILES,M1 agonist,RORA act,SF1 activator,D1 allo mod,Htt clearance,M1 antag,D1 PAM confirm,D1 ag no DA,Isoprot counter
NC(=O)Cn1nnc(-c2ccc(C(F)(F)F)cc2)n1,-1.9,5,34,0.69,44,0.53,.,.,.
Nc1c(C(=O)c2ccc(F)cc2)oc2ccccc12,0.065,8,18,11*,-34,0.018,24288*,1764,+
Cc1ccccc1Cn1c(-c2cncs2)nc2ccccc21,-0.17,5,11,14*,12,-0.17,20248*,.,+
COc1cc(-c2nc(-c3ccccn3)no2)cc(OC)c1OC,0.11,36,46,.,.,0.34,.,.,.
COc1ccc(N(CC(=O)Nc2cc(OC)ccc2OC)S(=O)(=O)c2c(C)nn(C)c2C)cc1,-0.8,10,15,8.7*,-49,-0.89,14244*,1416,+
Cc1nn(-c2ccccc2)c2sc(C(=O)O)cc12,0.075,-7,-8,.,.,-0.5,.,.,.
CC(C)Nc1nc2n(c(=O)n1)CCN2C(C)C,-0.85,28,-6,0.096,32,0.81,.,.,.
Cc1cc(NC(=O)C2CCC2)n(-c2ccccn2)n1,0.27,7,12,7.6*,.,0.61,20484*,1604,+
Nc1ccccc1-c1nc2ccccc2[nH]1,-0.47,45,47,-0.73,-31,-0.66,.,.,.
CC1(C)Cc2c(c(N3CCOCC3)nc3sc(C#N)c(N)c23)CS1,0.24,-28,-8,1.7,.,0.17,.,.,.
COc1ccc(Cc2noc(-c3ccc(OC)c(OC)c3)n2)cc1OC,-0.8,0,-13,12*,.,-0.095,10328*,1376,+
CCOC(=O)C1=C(CSc2n[nH]c(N)n2)NC(=O)NC1C (stereo unspecified),0.012,3,9,-1,-33,-0.25,.,.,.
Cc1ccc(C)n1-n1cnc2scc(-c3cccs3)c2c1=O,-0.055,2,-4,17*,.,0.13,24272*,1704,+
COc1cccc(CNC(=O)C2CCCN(S(=O)(=O)c3c(C)n[nH]c3C)C2)c1 (stereo unspecified),-0.1,20,1,0.28,-16,-0.4,.,.,.
COc1ccc(OC)c(S(=O)(=O)N2CCN(c3ccccn3)CC2)c1,.,.,.,.,-31,.,.,.,.
CN(C)CCNC(=O)Cn1nc(C(F)F)cc1C1CC1,0.41,-9,-6,-0.083,7,0.33,.,.,.
Cc1ccc(S(=O)(=O)N2CCN(C(=O)COC(=O)c3cc(C)oc3C)CC2)cc1,-0.14,-5,3,4.3*,-9,0.38,6052*,1764,i
COCCn1c(C2CCCCC2)nc2sc3ccccc3c(=O)c2c1=O,0.00086,-10,2,3.4*,-32,-0.018,10064*,.,i
Cc1nc(NCc2ccco2)c2oc3ccccc3c2n1,-1,-4,-19,6*,-24,-0.41,11576*,.,+
c1ccc(CSc2nnc(-c3ccncc3)o2)cc1,.,16,24,.,.,.,.,.,.
COc1ccc(C(=O)COC(=O)CSCc2c(C)noc2C)cc1OC,-1.6,15,5,7.6*,17,-0.26,17860*,1868,+
CNc1oc(-c2ccccc2)nc1C#N,0.057,7,-5,7.4*,.,-1.3,11304*,1648,+
COc1ccc(CCNC(=O)C(=O)N2CCCCC2)cc1OC,.,.,.,.,52,.,.,.,.
N#Cc1nc(-c2ccco2)oc1NCc1ccc(F)cc1,-0.0044,0,20,6.6*,-86,-0.34,12560*,1876,+
CN1CCN(C(=O)c2ccc(N(Cc3ccc(Cl)cc3)S(C)(=O)=O)cc2)CC1,0.24,-5,-13,-0.04,-1,-0.61,.,.,.
SMILES,M1 agonist,RORA act,SF1 activator,D1 allo mod,Htt clearance,M1 antag,D1 PAM confirm,D1 ag no DA,Isoprot counter
CNc1ccccc1-c1nc2ccccc2n(C)c1=O,-0.24,6,5,.,.,-0.15,.,.,.
CCN(CC)S(=O)(=O)c1cccc(-c2nnc(SCCOc3ccccc3)o2)c1,-0.47,-2,13,14*,-23,-0.45,5768,1568,i
CCCCCOc1ccc(C(=O)NCC(=O)NCC(=O)OCC)cc1,-1.3,4,22,0.00052,42,-0.28,.,.,.
OC(C#CCN1CCOCC1)(c1ccccc1)C1CC1 (stereo unspecified),-0.28,-10,-2,0.55,.,-0.54,.,.,.
CCc1c(C)sc(NC(=O)c2cc(-c3cc(OC)ccc3OC)on2)c1C#N,0.0081,-6,-10,0.74,.,1.2,.,.,.
CCC(C(=O)c1ccccc1)N(C(=O)c1ccccc1Cl)N1C(=O)C2C3C=CC(C3)C2C1=O (stereo unspecified),.,.,.,.,46,.,.,.,.
O=C(NCCc1csc(-c2cccnc2)n1)c1cccc2ccccc12,.,.,.,.,-23,.,.,.,.
CC1(C)Cc2nc3nc(SCC(=O)NCCc4ccccc4)n(-c4ccccc4)c(=O)c3cc2CO1,.,.,.,.,-55,.,.,.,.
CC(C)C1Cc2c(C#N)c(N)sc(=S)c2CO1 (stereo unspecified),0.055,-6,8,10*,6,-0.56,21832*,1584,+
CC1(C)CC(=O)C(C(=S)Nc2ccccc2)=C(NCCN2CCOCC2)C1,.,.,.,.,-5,.,.,.,.
Cc1sc(NC(=O)c2ccco2)nc1-c1ccccc1,.,.,.,.,36,.,.,.,.
CCCn1c(=NC(=O)c2ccco2)c(C(=O)OCC)cc2c(=O)n3ccccc3nc21,0.81,4,7,6.1*,-97,-1.1,16752*,1572,i
COC(=O)C1=C2SC(C)C(=O)N2C(N)=C(C#N)C1c1ccc(OC)c(OC)c1 (stereo unspecified),-0.74,1,2,-0.14,.,0.42,.,.,.
CSC1=NCCN1C(=O)Cc1cccs1,0.15,-15,1,9.8*,4,-0.9,7652*,1576,i
CCN(C(=O)c1coc(=O)c2ccccc12)c1cc(OC)ccc1OC,.,-15,-6,0.37,-1,.,.,.,.
COc1ccc(C(C)(C)C)cc1NC(=O)Nc1ccc2c(c1)OCO2,0.9,-11,-8,-1.1,.,0.81,.,.,.
COc1cccc(OC)c1C(=O)n1nc(C)cc1C,0.69,-6,-1,0.02,-87,-0.64,.,.,.
C=CCOc1ccc(/C(CC)=N/O)c(OC)c1,-0.027,36,7,3.4*,45,0.33,8264*,1700,i
CCCc1[nH]nc2c1C(c1cccnc1)C(C#N)=C(N)O2 (stereo unspecified),0.21,-4,6,6.7*,7,0.66,3948,1664,i
CCSc1ncnc2c1oc1ccccc12,-0.01,28,-7,12*,.,0.064,11660*,1868,+
